Active and inactive are the calls of the source. No cut-off for these calls is given here.
What was measured:
[1] = target: Pyruvate kinase PKLR (Rattus norvegicus) (UniProt P12928); assay: Inactivation of Sprague-Dawley rat pyruvate kinase L using PEP as substrate at 10 mM at pH 7 after 8 hrs by spectrophotometric analysis
In short: (§1)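 Electrofocused isozymes, at tenfold (M) or twofold (L, K) assay level, exposed at pH 7.0 and 22 °C to Mg salts of the analogues. Medium: triethanolamine buffer with MgCl2, KCl, NADH, fructose diphosphate and lactate dehydrogenase, no ADP or PEP. Exposure was 8 h at 5 mM, or up to 10 mM for the liver isozyme; M controls were followed to 24 h. Timed aliquots were assayed by the coupled LDH method at 340 nm with 0.373 mM ADP, against controls lacking analogue.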

[2] = target: Pyruvate kinase PKM (Rattus norvegicus) (UniProt P11980); assay: Activity at Sprague-Dawley rat pyruvate kinase M assessed as initial enzyme reaction velocity at 0.21 mM by spectrophotometric analysis relative to ADP
Chain of Pyruvate kinase PKM (Rattus norvegicus) (P11980 whole entry): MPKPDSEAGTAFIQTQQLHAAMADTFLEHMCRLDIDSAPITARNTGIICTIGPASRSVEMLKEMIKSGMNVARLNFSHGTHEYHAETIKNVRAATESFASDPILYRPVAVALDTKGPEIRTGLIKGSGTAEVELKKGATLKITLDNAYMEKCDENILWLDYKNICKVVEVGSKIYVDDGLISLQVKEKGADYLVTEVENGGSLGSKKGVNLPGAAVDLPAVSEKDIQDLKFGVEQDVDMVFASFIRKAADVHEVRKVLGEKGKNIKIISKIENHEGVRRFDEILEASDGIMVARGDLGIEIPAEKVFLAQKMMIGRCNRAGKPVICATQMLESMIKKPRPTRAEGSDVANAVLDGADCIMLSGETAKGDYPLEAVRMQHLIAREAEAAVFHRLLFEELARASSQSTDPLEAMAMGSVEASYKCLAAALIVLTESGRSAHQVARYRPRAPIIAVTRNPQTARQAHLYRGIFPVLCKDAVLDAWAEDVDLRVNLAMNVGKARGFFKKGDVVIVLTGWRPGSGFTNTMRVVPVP
In short: (§2)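 Isozymes K, L and M from male Sprague-Dawley rat kidney, liver and muscle, partially purified by electrofocusing and dialyzed. Assay in 0.05 M triethanolamine-HCl pH 7.0 with 5 mM MgCl2, 67 mM KCl, 0.56 mM phosphoenolpyruvate, 0.4 mM NADH, 10 μM fructose 1,6-diphosphate, 0.21 mM nucleotide and lactate dehydrogenase. After 5 min preincubation, the nucleotide starts the reaction. Initial rate at 340 nm, 22 °C, expressed relative to ADP (100).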

Rattus norvegicus [3] = species on record: Rattus norvegicus; assay: Activity at Sprague-Dawley rat pyruvate kinase K assessed as initial enzyme reaction velocity at 0.21 mM by spectrophotometric analysis relative to ADP; in short: as §2
[4] = target: Pyruvate kinase PKLR (Rattus norvegicus) (UniProt P12928); assay: Activity at Sprague-Dawley rat pyruvate kinase L assessed as initial enzyme reaction velocity at 0.21 mM by spectrophotometric analysis relative to ADP; in short: as §2
[5] = target: Pyruvate kinase PKLR (Rattus norvegicus) (UniProt P12928); assay: Inactivation of Sprague-Dawley rat pyruvate kinase L using PEP as substrate at 5 mM at pH 7 after 8 hrs by spectrophotometric analysis; in short: as §1
Rattus norvegicus [6] = species on record: Rattus norvegicus; assay: Inactivation of Sprague-Dawley rat pyruvate kinase K using PEP as substrate at 5 mM at pH 7 after 8 hrs by spectrophotometric analysis; in short: as §1
[7] = target: Pyruvate kinase PKLR (Rattus norvegicus) (UniProt P12928); assay: Inactivation of Sprague-Dawley rat pyruvate kinase L using PEP as substrate at 5 mM at pH 7 after 8 hrs by spectrophotometric analysis in presence of 5 mM ADP
In short: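 Liver isozyme exposed to 5 mM Mg-analogue together with 5 mM ADP for 8 h at 22 °C, pH 7.0, in triethanolamine/MgCl2/KCl medium. Remaining activity was measured in timed aliquots by the LDH-coupled 340 nm assay with 0.373 mM ADP.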

[8] = target: Pyruvate kinase PKLR (Rattus norvegicus) (UniProt P12928); assay: Half life for inactivation of Sprague-Dawley rat pyruvate kinase L using PEP as substrate by spectrophotometric analysis
In short: (§3)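 Liver isozyme incubated at 22 °C with Mg salt of the analogue at 3.0–10.0 mM in triethanolamine buffer with MgCl2, KCl, NADH, fructose diphosphate and lactate dehydrogenase, without ADP or PEP. Aliquots taken over time and assayed at 340 nm with 0.373 mM ADP. Pseudo-first-order inactivation half-times were derived, with t1/2 extrapolated to infinite inhibitor level, and apparent K from the rate-saturation analysis.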

Pyruvate kinase PKLR [9] = target: T1, Pyruvate kinase PKLR (Rattus norvegicus, UniProt P12928); assay: Binding affinity to Sprague-Dawley rat pyruvate kinase L assessed as apprent enzyme-inhibitor dissociation constant using PEP as substrate by spectrophotometric analysis; settings: read-out: Kd(app); in short: as §3
T1 sequence (P12928 whole entry): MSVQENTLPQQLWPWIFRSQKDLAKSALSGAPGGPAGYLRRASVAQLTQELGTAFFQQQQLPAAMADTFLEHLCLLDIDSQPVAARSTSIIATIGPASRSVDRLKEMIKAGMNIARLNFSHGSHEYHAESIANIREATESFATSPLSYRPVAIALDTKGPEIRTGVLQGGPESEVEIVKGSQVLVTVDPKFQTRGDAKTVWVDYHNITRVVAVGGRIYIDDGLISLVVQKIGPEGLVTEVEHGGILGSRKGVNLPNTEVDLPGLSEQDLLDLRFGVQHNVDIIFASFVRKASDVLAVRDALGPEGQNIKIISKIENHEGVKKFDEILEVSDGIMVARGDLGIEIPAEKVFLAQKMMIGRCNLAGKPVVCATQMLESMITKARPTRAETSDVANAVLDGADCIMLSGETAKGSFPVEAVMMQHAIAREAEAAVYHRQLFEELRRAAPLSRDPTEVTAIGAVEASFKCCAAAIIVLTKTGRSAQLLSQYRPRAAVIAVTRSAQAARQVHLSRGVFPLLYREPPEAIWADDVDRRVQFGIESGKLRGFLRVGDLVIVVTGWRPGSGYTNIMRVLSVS

[10] = target: Pyruvate kinase PKM (Rattus norvegicus) (UniProt P11980); assay: Inactivation of Sprague-Dawley rat pyruvate kinase M using PEP as substrate at 7 mM pretreated at 22 degC for 2 hrs with pyruvate kinase L measured for 3.5 hrs by spectrophotometric analysis
In short: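 Liver isozyme treated with the analogue (7 mM) for 2 h at 22 °C under the usual inactivation conditions, then an approximately equal activity of muscle isozyme added. Muscle activity followed for a further 3.5 h by the LDH-coupled 340 nm assay.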

[11] = target: Pyruvate kinase PKLR (Rattus norvegicus) (UniProt P12928); assay: Inactivation of Sprague-Dawley rat pyruvate kinase L using PEP as substrate at 7 mM pretreated with pyruvate kinase M measured for 4 hrs by spectrophotometric analysis
In short: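 Muscle isozyme first exposed to the analogue (7 mM) under the usual inactivation conditions at 22 °C, then liver isozyme added. Liver isozyme inactivation was followed over 4 h by the LDH-coupled 340 nm assay.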

Rattus norvegicus [12] = species on record: Rattus norvegicus; assay: Inactivation of Sprague-Dawley rat pyruvate kinase K using PEP as substrate at 7 mM pretreated with pyruvate kinase L by spectrophotometric analysis
[13] = target: Pyruvate kinase PKLR (Rattus norvegicus) (UniProt P12928); assay: Inactivation of Sprague-Dawley rat pyruvate kinase L using PEP as substrate at 7 mM pretreated with pyruvate kinase K by spectrophotometric analysis
[14] = Retardation factor of the compound using 1-butanol-acetic acid-water as solvent system by paper chromatography; assay type: physicochemical; settings: buffer
Pyruvate kinase PKM = Pyruvate kinase PKM (Rattus norvegicus, UniProt P11980); assay: Drug metabolism assessed as Sprague-Dawley rat pyruvate kinase M-mediated drug conversion; assay type: ADME
Chain of Pyruvate kinase PKM (P11980 whole entry): as the sequence (P11980 whole entry) above
In short: (§4)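 Each isozyme preparation (K, L, M) incubated with the analogue under inactivation conditions: pH 7.0, 22 °C, triethanolamine buffer with MgCl2 and KCl. Conversion of the analogue to other compounds checked by paper electrophoresis at pH 3.5.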

Pyruvate kinase PKLR [15] = target: T1, Pyruvate kinase PKLR; assay: Drug metabolism assessed as Sprague-Dawley rat pyruvate kinase L-mediated drug conversion; assay type: ADME; in short: as §4
[16] = Drug metabolism assessed as Sprague-Dawley rat pyruvate kinase K-mediated drug conversion; assay type: ADME; in short: as §4
[17] = target: Pyruvate kinase PKM (Rattus norvegicus) (UniProt P11980); assay: Inactivation of Sprague-Dawley rat pyruvate kinase M using PEP as substrate at 5 mM at pH 7 after 8 hrs by spectrophotometric analysis; in short: as §1

Chain of Pyruvate kinase PKLR (Rattus norvegicus) (P12928 whole entry): as the sequence (P12928 whole entry) above

SMILES	Activity [2] [%]	Activity [4] [%]	inhibition [5]	inhibition (Rattus norvegicus [6])	Rf [14]	inhibition [17]	also measured
O=C(CI)NCCCCCCCCNc1ncnc2c1ncn2[C@@H]1O[C@H](COP(=O)(O)O)[C@@H](O)[C@H]1O	–	–	–	–	–	–	inhibition [1]: inactive
CC(=O)NCCCCCCCCNc1ncnc2c1ncn2[C@@H]1O[C@H](COP(=O)(O)OP(=O)(O)O)[C@@H](O)[C@H]1O	–	9	inactive	–	–	–	–
O=C(CI)NCCCCNc1ncnc2c1ncn2[C@@H]1O[C@H](COP(=O)(O)OP(=O)(O)O)[C@@H](O)[C@H]1O	–	–	inactive	inactive	0.58	inactive	–
O=C(CI)NCCCNc1ncnc2c1ncn2[C@@H]1O[C@H](COP(=O)(O)OP(=O)(O)O)[C@@H](O)[C@H]1O	–	–	inactive	inactive	0.55	inactive	–
O=C(CI)NCCNc1ncnc2c1ncn2[C@@H]1O[C@H](COP(=O)(O)OP(=O)(O)O)[C@@H](O)[C@H]1O	–	–	inactive	inactive	0.53	inactive	–

Second part, led by results:

Activity [2] [%]	Activity [4] [%]	inhibition [5]	inhibition (Rattus norvegicus [6])	Rf [14]	inhibition [17]	SMILES	also measured
54	13	80%	inactive	0.71	–	O=C(CI)NCCCCCCCCNc1ncnc2c1ncn2[C@@H]1O[C@H](COP(=O)(O)OP(=O)(O)O)[C@@H](O)[C@H]1O	Activity (Rattus norvegicus [3]): 21%; inhibition [7]: inactive; T1/2 [8]: 23 min; Kd (Pyruvate kinase PKLR [9]): 36 mM; inhibition [10]: inactive; inhibition [11]: Active; inhibition (Rattus norvegicus [12]): inactive; inhibition [13]: Active; Drug metabolism (Pyruvate kinase PKM): metabolite_notdetected; Drug metabolism (Pyruvate kinase PKLR [15]): metabolite_notdetected; Drug metabolism [16]: metabolite_notdetected
25	12	inactive	inactive	0.68	inactive	O=C(CI)NCCCCCCCNc1ncnc2c1ncn2[C@@H]1O[C@H](COP(=O)(O)OP(=O)(O)O)[C@@H](O)[C@H]1O	–
7	8	inactive	inactive	0.6	inactive	O=C(CI)NCCCCCNc1ncnc2c1ncn2[C@@H]1O[C@H](COP(=O)(O)OP(=O)(O)O)[C@@H](O)[C@H]1O	–
–	–	inactive	–	–	–	O=C(CI)NCCCCCCCCNc1ncnc2c1ncn2[C@@H]1O[C@H](COP(=O)(O)OP(=O)(O)OP(=O)(O)O)[C@@H](O)[C@H]1O	–
19	9	inactive	inactive	0.65	inactive	O=C(CI)NCCCCCCNc1ncnc2c1ncn2[C@@H]1O[C@H](COP(=O)(O)OP(=O)(O)O)[C@@H](O)[C@H]1O	–
